The results in this text go back to ChEMBL document CHEMBL4396876, “Antisulfatase, Osteogenic, and Anticancer Activities of Steroid Sulfatase Inhibitor EO-33 in Mice” (J Med Chem, 2019).

Data set [1] in a line: Plasma concentration in Balb/c mouse at 10 mg/kg, sc administered as single dose using MC/EtOH formulation measured after 7 hrs by LC-MS/MS analysis. It is filed as ADME, organism-based. An outline of the steps: (§1)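 Female Balb/c mice, fasted 8 h with free water, given a single dose in 0.1 mL vehicle: EO-33 dissolved in EtOH, then aqueous 0.4% methylcellulose added to a final 8% EtOH. Sacrificed under isoflurane at 1, 3, 7, 12 and 24 h (2–3 mice/group). Cardiac blood collected into K-EDTA and plasma stored at −80 °C. LC-MS/MS on 100 µL plasma. AUC0-24h taken from the five time points.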

Data set [2] is described as follows: Plasma concentration in Balb/c mouse at 2 mg/kg, sc administered as single dose using MC/EtOH formulation measured after 7 hrs by LC-MS/MS analysis. It is filed as ADME, organism-based. In short, it runs like this:
as §1

Data set [3] can be described thus: Plasma concentration in Balb/c mouse at 2 mg/kg, sc administered as single dose using MC/EtOH formulation measured after 12 hrs by LC-MS/MS analysis. It counts as ADME, organism-based. An outline of the steps:
as §1

A short description of data set [4]: Plasma concentration in Balb/c mouse at 30 mg/kg, po administered via gavage as single dose using MC/EtOH formulation measured after 3 hrs by LC-MS/MS analysis. It is filed as ADME, organism-based. In short, it runs like this: as §1
A short description of data set [5]: Toxicity in nu/nu Br athymic mouse xenografted with human […]-stimulated MCF7 cells assessed as effect on liver weight at 30 mg/kg, sc administered 6 days per week […] using MC/EtOH formulation measured 3 hrs post-last dose. It is filed as organism-based. To be noted: in vivo. In short, it runs like this: (§2)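 MCF-7 cells (grown in DME-F12 with 5% FBS and 1 nM estradiol) inoculated SC at 4.1 x 10^6 cells in 30% Matrigel into both flanks of bilaterally ovariectomized nude mice, three days after surgery; E2S 50 µg/mouse SC three times weekly. Test agent SC 6 days/week in 0.1 mL MC:EtOH (92:8) for 28 days; vehicle-only controls. Mice weighed and killed 3 h after last dose; livers removed.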

Data set [6] has as its system Mus musculus. As to the kind of experiment: In vivo inhibition of STS in ovariectomized Balb/c mouse assessed as reduction in E1S-stimulated uterus weight at 30 mg/kg, sc administered once daily starting from day 2 to day 10 using MC/EtOH formulation and E1S addition on day 5 to 10 measured on day 11 relative to control. It is filed as functional. In short, it runs like this: (§3)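 Female Balb/c mice (15–20 g) ovariectomized under isoflurane, 5/group. Inhibitor given SC in 0.1 mL MC:EtOH (92:8) on days 2–10. E1S (2 µg/mouse, BID) or E1 (0.06 µg/mouse, ID) given SC on days 5–10. Vehicle controls included. Uterus dissected and weighed on day 11. Means ± SEM.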

Data set [7] is described as follows: Hepatotoxicity in ovariectomized-induced C57BL/6 mouse model of osteoporosis assessed as effect on liver weight at 30 mg/kg, sc administered 6 days per week for 70 days using MC/EtOH formulation measured post last dose by necropsy analysis. It is filed as toxicity, organism-based. To be noted: in vivo.
Data set [8] in a line: Plasma concentration in Balb/c mouse at 30 mg/kg, po administered via gavage as single dose using MC/EtOH formulation measured at 1 hr by LC-MS/MS analysis. It counts as ADME, organism-based. An outline of the steps:
as §1

Data set [9] is described as follows: Toxicity in nu/nu Br athymic mouse xenografted with human […]-stimulated MCF7 cells assessed as effect on kidneys at 30 mg/kg, sc administered 6 days per week […] using MC/EtOH formulation measured 3 hrs post-last dose by necropsy analysis. It counts as organism-based. To be noted: in vivo. An outline of the steps: as §2
A short description of data set [10]: AUC (0 to 24 hrs) in Balb/c mouse at 30 mg/kg, po administered via gavage as single dose using MC/EtOH formulation by LC-MS/MS analysis. It counts as ADME, organism-based. Also on record: time < 24 hr, dose 30 mg/kg, route oral. To be noted: in vivo. In short, it runs like this:
as §1

A short description of data set [11]: Plasma concentration in Balb/c mouse at 30 mg/kg, sc administered as single dose using MC/EtOH formulation measured after 7 hrs by LC-MS/MS analysis. It counts as ADME, organism-based. In short, it runs like this:
as §1

Data set [12] is described as follows: Plasma concentration in Balb/c mouse at 10 mg/kg, sc administered as single dose using MC/EtOH formulation measured after 24 hrs by LC-MS/MS analysis. It counts as ADME, organism-based. In short, it runs like this: as §1
For data set [13], the system named is Mus musculus. Description: Ex vivo inhibition of STS in ovariectomized Balb/c mouse liver homogenates assessed as reduction in transformation of [3H]-E1S into [3H]-E1 at 30 mg/kg, sc administered twice daily starting from day 2 to day 10 using MC/EtOH formulation and E1S addition on day 5 to 10 measured on day 11 by liquid scintillation counting method relative to control. It is filed as functional. In short, it runs like this:
(§4)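 Livers collected on day 11 from the OVX Balb/c uterotrophic protocol and homogenized in cold pH 7.4 phosphate buffer with protease inhibitors. 2000 g supernatant, 100 or 500 µg protein, incubated with [3H]-E1S/E1S (final 1 µM) in PBS for 2 h at 37 °C. Xylene extraction, then scintillation counting of both phases. Result given as % E1 formed. Triplicate.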

Data set [14] relates to Mus musculus. Description: Osteogenic activity in ovariectomized-induced C57BL/6 mouse model of osteoporosis assessed as recovery of tibia weight at 30 mg/kg, sc administered 6 days per week for 70 days using MC/EtOH formulation relative to control. It is filed as functional. In short, it runs like this: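 Female C57BL/6 mice (63–70 days) ovariectomized under isoflurane; sham controls kept. 8/group, dosed SC in 0.1 mL MC:EtOH (92:8) for 70 days. Tibias excised and weighed (mg/g body weight). Calcium measured by ICP-MS after calcination at 600 °C for 6 h and HNO3 microwave digestion; expressed as mg/g tibia.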

The nature of data set [15]: Plasma concentration in Balb/c mouse at 30 mg/kg, sc administered as single dose using MC/EtOH formulation measured after 24 hrs by LC-MS/MS analysis. It counts as ADME, organism-based. An outline of the steps:
as §1

Data set [16] deals with Mus musculus. As to the kind of experiment: In vivo inhibition of STS in sc-dosed ovariectomized Balb/c mouse assessed as reduction in E1S-stimulated uterus weight administered twice daily starting from day 2 to day 10 using MC/EtOH formulation and E1S addition on day 5 to 10 measured on day 11. It is filed as functional, organism-based. In short, it runs like this:
as §3

A short description of data set [17]: Toxicity in nu/nu Br athymic mouse xenografted with human […] MCF7 cells assessed as effect on body weight at 30 mg/kg, sc administered 6 days per week for […] using MC/EtOH formulation measured 3 hrs post-last dose. It is filed as organism-based. To be noted: in vivo. In short, it runs like this:
as §2

Data set [18] in a line: Toxicity in nu/nu Br athymic mouse xenografted with human […]-stimulated MCF7 cells assessed as effect on liver at 30 mg/kg, sc administered 6 days per week for […] using MC/EtOH formulation measured 3 hrs post-last dose by necropsy analysis. It counts as organism-based. To be noted: in vivo. An outline of the steps:
as §2

Data set [19] has as its system Mus musculus. Description: Ex vivo inhibition of STS in ovariectomized Balb/c mouse liver homogenates assessed as reduction in transformation of [3H]-E1S into [3H]-E1 at 15 mg/kg, sc administered twice daily starting from day 2 to day 10 using MC/EtOH formulation and E1S addition on day 5 to 10 measured on day 11 by liquid scintillation counting method relative to control. It is filed as functional. In short, it runs like this: as §4

The nature of data set [20]: Plasma concentration in Balb/c mouse at 30 mg/kg, po administered via gavage as single dose using MC/EtOH formulation measured after 7 hrs by LC-MS/MS analysis. It counts as ADME, organism-based. In short, it runs like this: as §1
For data set [21], the system named is Mus musculus. Description: Estrogenic activity in ovariectomized-induced C57BL/6 mouse model of osteoporosis assessed as stimulation of uterus weight at 30 mg/kg, sc administered 6 days per week for 70 days using MC/EtOH formulation measured post last dose by necropsy analysis. It counts as ADME, organism-based. To be noted: in vivo.
Data set [22] concerns Mus musculus. As to the kind of experiment: Estrogenic activity in ovariectomized Balb/c mouse assessed as stimulation of uterine weight at 30 mg/kg, sc administered once daily from day 2 to 10 using MC/EtOH formulation measured on day 11. To be noted: in vivo. It is filed as organism-based. In short, it runs like this:
as §3

Each structure is given as a SMILES string.

Consider `Cc1ccc(CN(Cc2ccc(C(=O)N3CCc4ccc(OS(N)(=O)=O)cc4C3)cc2)Cc2ccco2)s1`, for which the concentration at 7 h in [1] is 15 ng/mL; in data set [2], 1 ng/mL; in [11] it was 530 ng/mL; in data set [20] it was 75 ng/mL. This compound also gave a concentration at 12 h in [3] of 1 ng/mL. The compound further showed a concentration at 3 h in [4] of 19 ng/mL. Besides, the Activity result is recorded as “Non-Toxic” in data set [5]; “Non-Toxic” in data set [7]; “Non-Toxic” in [9]; 100% in data set [14]; “Non-Toxic” in [17]; “Non-Toxic” in data set [18]. Further, the Activity result in data set [21] and in [22] was “Non-Toxic” each time. Besides, the inhibition in vivo at 30 mg/kg came to 42% in data set [6] and 81% in data set [13]. Also, the concentration at 1 h in data set [8] is 308 ng/mL. The compound further displayed an AUC(0-t) at 24 h in data set [10] of 878 ng·h/mL. Also, the concentration at 24 h in data set [12] was 2 ng/mL; in [15], 13 ng/mL. Besides, in data set [16], the inhibition result was “Dose-dependent effect”. Besides, the inhibition in vivo at 15 mg/kg in data set [19] was found to be 71%.
